The list is not random: actives were taken first. Their share in the collection is about 3.6%.
NadD block: inhibitors of Staphylococcus aureus NadD; actives 0.78% (n = 360,000); AID 602399; inhibition, % at 20 µM; purified NadD enzyme, colorimetric absorbance read-out; in the data active = inhibition above about 26%
UCH37 inh: inhibitors of human deubiquitinating enzyme UCH37. Q9Y5K5. purified proteasome/UCH37, Ub-AMC cleavage fluorescence. inhibition, % (no concentration beside the values). actives 0.33% (n = 330,000);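 active = mean inhibition over replicate wells above about 20%, limit read from the data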;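 note: 0% = compound-free wells with enzyme and 100% = wells lacking proteasome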
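Material: Human UCH37 enzyme supplied as purified proteasome complex | Schedule: 30 min preincubation with enzyme, 25 min cleavage at room temperature | Detection: AMC fluorescence 355/460 nm | Measure: % inhibition of Ub-AMC cleavage fluorescence | Controls: Wells without proteasome as full block, compound-free enzyme plus substrate as uninhibited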
GRIN3A LBD mod: modulates the human NR3A ligand-binding domain; Tm shift relative to glycine control, % at 25 µM; NR3A LBD differential scanning fluorimetry, Tm shift; 0% = protein alone, 100% = glycine-bound protein; actives 2.5% (n = 340,000); AID 1259313;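 active = melting temperature shift of at least 10% of the positive control shift, at one fixed dose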
SENP1 FRET inh: SENP1 (human) catalytic domain inhibition. Q9P0U3. recombinant SENP1 catalytic domain, CyPet-SUMO1-YPet FRET cleavage. inhibition, % at 10 µM. actives 0.21% (n = 360,000). AID 624204;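 active = inhibition at least 30% at 10 µM, raw YFP signal under a set limit, fluorescence ratio 0.5 to 1.5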;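 note: 0% = enzyme with DMSO and 100% = no enzyme wells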
Target sequence (Q9P0U3 419-644 limits assumed): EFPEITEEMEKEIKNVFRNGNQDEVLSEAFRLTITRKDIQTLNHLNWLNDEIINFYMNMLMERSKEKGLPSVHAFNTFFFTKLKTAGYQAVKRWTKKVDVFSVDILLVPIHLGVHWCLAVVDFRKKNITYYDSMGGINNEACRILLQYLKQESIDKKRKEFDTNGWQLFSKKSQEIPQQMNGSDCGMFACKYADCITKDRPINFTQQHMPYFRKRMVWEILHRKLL
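Material: hSENP1 catalytic domain, recombinant; medium: Tris pH 8 with BME, BSA, NP40 and catalase; compound: single concentration of 10 µM compound, 0.5% DMSO final; technique: FRET read of cyan and yellow fluorescence; timing: 50 min enzyme reaction, room temperature, light-protected; reagent: SFCypet-SUMO1-SFYpet substrate at 25 nM; control set: no-enzyme low, enzyme-DMSO high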
ATG4B inh: blocks human ATG4B protease cleavage of LC3 substrate; Q9Y4P1; ATG4B cleavage of LC3-PLA2, NBD-HPC fluorescence, 1 h; inhibition, % at 8.33 µM; actives 0.51% (n = 340,000); AID 504462; in the data active = inhibition above about 40%
* = called active by the depositor; · = not tested or not shown.

SMILES | NadD block | UCH37 inh | GRIN3A LBD mod | SENP1 FRET inh | ATG4B inh
O=C1CSC(=Nc2cc(Cl)ccc2Cl)N1 | -8 | 4 | 11* | -1 | 14
On1cnnc1-c1ccccc1 | 6 | -1 | 11* | 1 | 4
Cc1cc(C)nc(SCC(=O)NN=Cc2cccnc2)n1 | · | 1 | · | · | ·
CC(/C=N/NC(=O)c1nnn(-c2nonc2N)c1C(C)C)=C\c1ccccc1 | -4 | · | 27* | 3 | 3
Cc1ccc(CSc2nnc(SCC(=O)NN=Cc3c[nH]c4ccccc34)s2)cc1 | · | 3 | · | · | ·
O=C(NN=Cc1ccccn1)c1cccnc1 | · | 4 | · | · | ·
Cn1ncc(Cl)c1C(=O)NN=Cc1ccccn1 | · | -1 | · | · | ·
CC(=NNC(=O)CSc1ccccn1)c1ccc([N+](=O)[O-])cc1 | · | 2 | · | · | ·
COc1ccc(C(C)=O)cc1CSc1nc2ccccc2c(=O)n1-c1ccccc1 | 10 | 5 | 3 | 2 | 35
CC(=O)OC1[C@H](Oc2c(O)c(C)c3c4c2[C@@H](C)CC[C@@H]4[C@@H](C)C[C@@H]3C=C(C)C)OC[C@@H](O)[C@@H]1O (stereo partly drawn) | -11 | 1 | -3 | 2 | -5
CCOC(=O)Cc1csc(NC(=O)Nc2ccc(F)cc2)n1 | -3 | 3 | -5 | 1 | 4
CC1=NN(/C(=N/c2nnc(C)s2)Nc2ccc(C(C)(C)C)cc2)[C@H](c2ccc(C)cc2)S1 | · | 6 | · | · | ·
O=C(NNC(=O)c1ccncc1)Nc1ccc(Br)cc1 | 0 | 3 | 14* | 3 | -3
O=C(CSc1nc2[nH]ncc2c(=O)[nH]1)Nc1ccccc1F | 0 | 5 | 14* | 2 | 5
Cc1ccc(-c2nc(NCc3cccnc3)c3ccccc3n2)cc1 | 0 | -3 | -8 | -1 | 32
COc1ccccc1NC(=O)c1ccc2[nH]c(C)c(C)c2c1 | -9 | 0 | 20* | -2 | -9
CCOC(=O)c1ccc(Oc2cn[nH]c2-c2ccc(OCC(=O)NN)cc2O)cc1 | 10 | 3 | 1 | 3 | 0
CC(/C=N/NC(=O)c1cccs1)=C\c1ccco1 | 4 | · | 3 | -16 | -2
N#CCCn1cc(C=NO)c(-c2ccc(-c3ccccc3)cc2)n1 | · | -1 | · | · | ·
CC(C)C[C@@H](CNCC(=O)[C@H](C)NC(=O)c1[nH]cnc1C(=O)N[C@@H](C)CN)NC(=O)c1nc[nH]c1C(=O)N[C@@H](Cc1ccccc1)C(=O)O | 14 | · | -1 | 0 | ·
O=C(Nc1ccccc1Cl)Nc1cccnc1Cl | -3 | 2 | 19* | 4 | -6
N#C/C(=C\c1ccc(OC(=O)c2ccc(Br)s2)cc1)c1nc2ccccc2[nH]1 | 30 | · | 26* | -31 | 5
Oc1cccc(Nc2ncnc3c2oc2ccccc23)c1 | -2 | -4 | 22* | 2 | -15
CC(C)C[C@@H](CN1CCC[C@@H]1CN1C(=S)NC[C@@H]1Cc1ccc(O)cc1)N1C[C@H](Cc2ccc(O)cc2)N(CC2CCCCC2)C1=S | 42* | · | · | 1 | ·
O=C(CC(c1ccccc1)c1ccccc1)Nc1ccc(Cl)cn1 | 3 | 34* | -4 | 1 | -5
SMILES | NadD block | UCH37 inh | GRIN3A LBD mod | SENP1 FRET inh | ATG4B inh
Cc1ccc(-c2nc(CN3CCN(C(=O)C4CCCO4)CC3)cs2)cc1 (stereo not drawn) | 2 | 2 | 11* | -1 | 2
CC[C@@H]1C=C(C(=O)O)[C@H](c2ccc3c(c2)OCO3)N1S(=O)(=O)c1ccc(C)cc1 | -3 | -1 | 1 | -16 | 0
O=C(NN=Cc1ccccc1)c1n[nH]c2c1CCCC2 | · | 1 | · | · | ·
COc1ccc(/C=C/c2nc3cc(-c4ccccc4)ccc3o2)cc1O | -6 | -223 | 17* | 25 | 6
O=S(=O)(Nc1nc2ccccc2nc1N1CCN(c2ccccc2)CC1)c1ccc(F)cc1 | 14 | 4 | 24* | -116 | 28
CC(C)c1c(C(=O)N/N=C2\CCc3ccccc32)nnn1-c1nonc1N | -3 | · | 10* | 1 | -3
O=C(CCCN1C(=O)/C(=C\c2ccccc2)SC1=S)Nc1cccc(C(=O)O)c1 | 3 | · | -2 | 2 | 9
CC1C(=O)NN=C1C(=O)NN=Cc1ccco1 (stereo not drawn) | · | 3 | · | · | ·

Screens from PubChem.
